Source: ChEMBL document CHEMBL1131570, “2,5-bis[4-(N-alkylamidino)phenyl]furans as anti-Pneumocystis carinii agents” (J Med Chem, 1998)

Experiments:
[1] = Toxicity at 10.4 a dose of umol/kg/day against Pneumocystis carinii in rats; conditions: rat, in vivo
Rattus norvegicus [2] = assay: The cysts/g of lung (% of control ) is calculated at a dose of 10.4 umol/kg/day against Pneumocystis carinii in rats; type: functional
Outline: (§1)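 Rat *P. carinii* pneumonia model: furan dications given intravenously; lung cysts counted per g of lung tissue and expressed relative to pooled saline-treated control rats.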

[3] = Toxicity at a dose of 10 umol/kg/day against Pneumocystis carinii in rats; conditions: rat, in vivo
Rattus norvegicus [4] = assay: The cysts/g of lung (% of control ) is calculated at a dose of 10 umol/kg/day against Pneumocystis carinii in rats; type: functional; outline: as §1
Rattus norvegicus [5] = assay: The cysts/g of lung (% of control ) is calculated at a dose of 4.8 umol/kg/day against Pneumocystis carinii in rats; type: functional; outline: as §1
[6] = Toxicity at a dose of 0.03 umol/kg/day against Pneumocystis carinii in rats; conditions: rat, in vivo
[7] = Toxicity at a dose of 2.7 umol/kg/day against Pneumocystis carinii in rats; conditions: rat, in vivo
[8] = Toxicity at a dose of 0.3 umol/kg/day against Pneumocystis carinii in rats; conditions: rat, in vivo
Rattus norvegicus [9] = assay: The cysts/g of lung (% of control ) is calculated at a dose of 2.7 umol/kg/day against Pneumocystis carinii in rats; type: functional
Outline: (§2)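 P. carinii-infected rats dosed intravenously with the furan dication. Cysts were counted per g of lung tissue and expressed as % of the mean count of pooled saline-treated controls (n = 142).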

Rattus norvegicus [10] = assay: The cysts/g of lung (% of control ) is calculated at a dose of 0.03 umol/kg /day against Pneumocystis carinii in rats; type: functional; outline: as §2
Rattus norvegicus [11] = assay: The cysts/g of lung (% of control ) is calculated at a dose of 0.3 umol/kg /day against Pneumocystis carinii in rats; type: functional; outline: as §2
Rattus norvegicus [12] = assay: The cysts/g of lung (% of control ) is calculated at a dose of 1.0 umol/kg/day against Pneumocystis carinii in rats; type: functional; outline: as §1
[13] = Toxicity at a dose of 1.0 umol/kg/day against Pneumocystis carinii in rats; conditions: rat, in vivo
Rattus norvegicus [14] = assay: The cysts/g of lung (% of control ) is calculated at a dose of 9.9 umol/kg/day against Pneumocystis carinii in rats; type: functional; outline: as §1
[15] = Toxicity at a dose of 0.2 umol/kg/day against Pneumocystis carinii in rats; conditions: rat, in vivo
[16] = Toxicity at a dose of 10.6 umol/kg/day against Pneumocystis carinii in rats; conditions: rat, in vivo
Rattus norvegicus [17] = assay: The cysts/g of lung (% of control ) is calculated at a dose of 0.2 umol/kg/day against Pneumocystis carinii in rats; type: functional; outline: as §1
Rattus norvegicus [18] = assay: The cysts/g of lung (% of control ) is calculated at a dose of 10.6 umol/kg/day against Pneumocystis carinii in rats; type: functional; outline: as §1
[19] = Toxicity at a dose of 13.3 umol/kg/day against Pneumocystis carinii in rats; conditions: rat, in vivo
[20] = Toxicity at a dose of 22.0 umol/kg/day against Pneumocystis carinii in rats;; conditions: rat, in vivo
Rattus norvegicus [21] = assay: The cysts/g of lung (% of control ) is calculated at a dose of 22.0 umol/kg/day against Pneumocystis carinii in rats; type: functional; outline: as §1
Rattus norvegicus [22] = assay: The cysts/g of lung (% of control ) is calculated at a dose of 13.3 umol/kg/day against Pneumocystis carinii in rats; type: functional; outline: as §1
Rattus norvegicus [23] = assay: The cysts/g of lung (% of control ) is calculated at a dose of 10.8 umol/kg/day against Pneumocystis carinii in rats; type: functional; outline: as §1
Rattus norvegicus [24] = assay: The cysts/g of lung (% of control ) is calculated at a dose of 0.5 umol/kg/day against Pneumocystis carinii in rats; type: functional; outline: as §1
[25] = Toxicity at a dose of 10.8 umol/kg/day against Pneumocystis carinii in rats; conditions: rat, in vivo
[26] = Toxicity at a dose of 0.5 umol/kg/day against Pneumocystis carinii in rats; conditions: rat, in vivo
Rattus norvegicus [27] = assay: The cysts/g of lung (% of control ) is calculated at a dose of 9.4 umol/kg day against Pneumocystis carinii in rats; type: functional; outline: as §1
Rattus norvegicus [28] = assay: The cysts/g of lung (% of control ) is calculated at a dose of 0.9 umol/kg day against Pneumocystis carinii in rats; type: functional; outline: as §1
[29] = Toxicity at a dose of 1.9 umol/kg day against Pneumocystis carinii in rats; conditions: rat, in vivo
Rattus norvegicus [30] = assay: The cysts/g of lung (% of control ) is calculated at a dose of 0.2 umol/kg day against Pneumocystis carinii in rats; type: functional; outline: as §1
[31] = Toxicity at a dose of 0.2 umol/kg day against Pneumocystis carinii in rats; conditions: rat, in vivo
[32] = Toxicity at a dose of 0.9 umol/kg day against Pneumocystis carinii in rats; conditions: rat, in vivo
Rattus norvegicus [33] = assay: The cysts/g of lung (% of control ) is calculated at a dose of 1.9 umol/kg day against Pneumocystis carinii in rats; type: functional; outline: as §1
Rattus norvegicus [34] = assay: The cysts/g of lung (% of control ) is calculated at a dose of 2.2 umol/kg/day against Pneumocystis carinii in rats; type: functional; outline: as §1
Rattus norvegicus [35] = assay: The cysts/g of lung (% of control ) is calculated at a dose of 1.1 umol/kg/day against Pneumocystis carinii in rats; type: functional; outline: as §1
Rattus norvegicus [36] = assay: The cysts/g of lung (% of control ) is calculated at a dose of 0.2 umol/kg /day against Pneumocystis carinii in rats; type: functional; outline: as §1
[37] = Toxicity at a dose of 1.1 umol/kg / day against Pneumocystis carinii in rats; conditions: rat, in vivo
[38] = Toxicity at a dose of 2.2 umol/kg /day against Pneumocystis carinii in rats; conditions: rat, in vivo
[39] = Toxicity at a dose of 0.9 umol/kg/day against Pneumocystis carinii in rats; conditions: rat, in vivo
Rattus norvegicus [40] = assay: The cysts/g of lung (% of control ) is calculated at a dose of 9.1 umol/kg/day against Pneumocystis carinii in rats; type: functional; outline: as §1
Rattus norvegicus [41] = assay: The cysts/g of lung (% of control ) is calculated at a dose of 0.9 umol/kg/day against Pneumocystis carinii in rats; type: functional; outline: as §1
[42] = Toxicity at a dose of 9.1 umol/kg/day against Pneumocystis carinii in rats; conditions: rat, in vivo
[43] = Toxicity at a dose of 10.4 umol/kg/day against Pneumocystis carinii in rats; conditions: rat, in vivo
Rattus norvegicus [44] = assay: The cysts/g of lung (% of control ) is calculated at a dose of 9.7 umol/kg/day against Pneumocystis carinii in rats; type: functional; outline: as §1
[45] = Toxicity at a dose of 9.7 umol/kg/day against Pneumocystis carinii in rats;; conditions: rat, in vivo

CC/N=C(\N)c1ccc(-c2ccc(-c3ccc(/C(N)=N/CC)cc3)o2)cc1
Toxicity [1]: 0
Control (Rattus norvegicus [2]): 0.05%

CC(C)CNC(=N)c1ccc(-c2ccc(-c3ccc(C(=N)NCC(C)C)cc3)o2)cc1
Toxicity [3]: 0
Control (Rattus norvegicus [4]): 2.2%

CCC(CC)NC(=N)c1ccc(-c2ccc(-c3ccc(C(=N)NC(CC)CC)cc3)o2)cc1
Control (Rattus norvegicus [5]): 24.43%

N=C(N)c1ccc(-c2ccc(-c3ccc(C(=N)N)cc3)o2)cc1 [FURAMIDINE]
Toxicity [6]: 0
Toxicity [7]: 0
Toxicity [8]: 0
Control (Rattus norvegicus [9]): 5.65%
Control (Rattus norvegicus [10]): 21.97%
Control (Rattus norvegicus [11]): 5.38%

N=C(NC1CCC1)c1ccc(-c2ccc(-c3ccc(C(=N)NC4CCC4)cc3)o2)cc1
Control (Rattus norvegicus [12]): 0.67%
Toxicity [13]: 0
Control (Rattus norvegicus [14]): 0.05%

CCCNC(=N)c1ccc(-c2ccc(-c3ccc(C(=N)NCCC)cc3)o2)cc1
Toxicity [15]: 0
Toxicity [16]: 0
Control (Rattus norvegicus [17]): 107.83%
Control (Rattus norvegicus [18]): 0.08%

N=C(N)c1ccc(OCCCCCOc2ccc(C(=N)N)cc2)cc1 [PENTAMIDINE]
Toxicity [19]: 0
Toxicity [20]: Local toxicity
Control (Rattus norvegicus [21]): 1.46%
Control (Rattus norvegicus [22]): 0.61%

N=C(NCC1CC1)c1ccc(-c2ccc(-c3ccc(C(=N)NCC4CC4)cc3)o2)cc1
Control (Rattus norvegicus [23]): 0.24%
Control (Rattus norvegicus [24]): 3.25%
Toxicity [25]: 0
Toxicity [26]: 0

C/N=C(\N)c1ccc(-c2ccc(-c3ccc(/C(N)=N/C)cc3)o2)cc1
Toxicity [15]: 0
Control (Rattus norvegicus [17]): 85.37%
Control (Rattus norvegicus [18]): 0.16%

N=C(NCC1CCCCC1)c1ccc(-c2ccc(-c3ccc(C(=N)NCC4CCCCC4)cc3)o2)cc1
Toxicity [16]: 0
Control (Rattus norvegicus [18]): 43.9%

N=C(NC1CCCC1)c1ccc(-c2ccc(-c3ccc(C(=N)NC4CCCC4)cc3)o2)cc1
Control (Rattus norvegicus [27]): 0.03%
Control (Rattus norvegicus [28]): 0.11%
Toxicity [29]: 0
Control (Rattus norvegicus [30]): 93.5%
Toxicity [31]: 0
Toxicity [32]: 0
Control (Rattus norvegicus [33]): 0.08%

CC(C)NC(=N)c1ccc(-c2ccc(-c3ccc(C(=N)NC(C)C)cc3)o2)cc1
Control (Rattus norvegicus [34]): 8.41%
Control (Rattus norvegicus [35]): 11.73%
Control (Rattus norvegicus [36]): 169%
Control (Rattus norvegicus [23]): 0.2%
Toxicity [37]: 0
Toxicity [15]: 0
Toxicity [25]: 0
Toxicity [38]: 0

N=C(NC1CCCCC1)c1ccc(-c2ccc(-c3ccc(C(=N)NC4CCCCC4)cc3)o2)cc1
Toxicity [39]: 0
Control (Rattus norvegicus [40]): 0.02%
Control (Rattus norvegicus [41]): 26.28%
Toxicity [42]: 0

N=C(NC1CC1)c1ccc(-c2ccc(-c3ccc(C(=N)NC4CC4)cc3)o2)cc1
Control (Rattus norvegicus [23]): 0.03%
Toxicity [15]: 0
Control (Rattus norvegicus [17]): 129%

N=C(NCCO)c1ccc(-c2ccc(-c3ccc(C(=N)NCCO)cc3)o2)cc1
Toxicity [43]: 0
Control (Rattus norvegicus [2]): 0.6%

CC(C)CC/N=C(\N)c1ccc(-c2ccc(-c3ccc(/C(N)=N/CCC(C)C)cc3)o2)cc1
Control (Rattus norvegicus [44]): 2.38%
Toxicity [45]: 0
